Source: article PMC3516921 (ChemMedChem, 2012)
≈ marks a conversion by molar mass, not a printed value. Where two headings read alike, the source gives them in different places.

Experiments:
[1] = target: human cannabinoid CB2 receptors (Homo sapiens, UniProt P34972); assay: [35S]GTPγS binding assay on hCB2-CHO cell membranes; assay type: biochemical; details: for Functional effect on [35S]GTPγS binding: hCB2-CHO cell membranes
[2] = target: human cannabinoid type 1 receptor (Homo sapiens, UniProt P21554); assay: CB1 receptor competitive binding assay with [3H]CP-55,940
[3] = target: human cannabinoid type 2 receptor (Homo sapiens, UniProt P34972); assay: CB2 receptor competitive binding assay with [3H]CP-55,940; details: for S.I. (selectivity index for CB2, Ki(CB1)/Ki(CB2)): Ki(CB1)/Ki(CB2) ratio
[4] = Experimental logP determined by HPLC; assay type: physicochemical; details: RP-18 column; for chromatographic logP: reversed-phase HPLC; for logP Exp: HPLC, MeOH/H2O, extrapolated to zero organic solvent
CB2 receptor = CB2 receptor (Homo sapiens, UniProt P34972); assay: On-line screening on immobilized CB1/CB2-OT column; assay type: binding; details: 0.25 nM [3H]-Win-55,1212 marker, 10 nM compound
[5] = test system: formalin-induced nocifensive behaviour; assay: Formalin test of acute peripheral and inflammatory pain; assay type: in vivo; details: mice; for Effect on 2nd phase of formalin-induced nocifensive behaviour: 3 mg/kg ip, 15 min before formalin; for Effect of AM630 pre-treatment on the antinociceptive effect of the compound: compound 3 mg/kg ip + AM630 1 mg/kg ip 5 min before
Method in brief: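 Mice (n = 8–10 per group, randomly assigned) received test compound ip (1 or 3 mg/kg) or vehicle 15 min before formalin (1.25% in saline, 30 μl, dorsal hind paw). Where used, AM630 (1 mg/kg ip) was given 5 min before compound. A blinded observer timed lifting, favouring, licking, shaking and flinching in 5-min bins over 0–10 min (early phase) and 20–60 min (late phase). Analysis was one-way ANOVA with Tukey-Kramer.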

human liver microsomes = assay: CYP-dependent in vitro metabolism in human liver microsomes; assay type: in vitro ADME
Kinetic solubility = assay type: physicochemical; details: water with 5% DMSO, 18 h incubation
[6] = read-out: CB1 Ki, mean ± SD, at least three experiments in duplicate
[7] = read-out: CB2 Ki, mean ± SD, at least three experiments in duplicate
[8] = mean ± SD, at least three experiments in duplicate

Compound	S.I. (selectivity index for CB2, Ki(CB1)/Ki(CB2)) [3]	Ki [2, 6] [nM]	Ki [3, 7] [nM]	logP Exp [4]	further results
CCCCCCC(C)(C)c1ccc([C@@H]2C[C@H](O)CC[C@H]2CCCO)c(O)c1 [CP55940, (−)-cis-3-[2-hydroxy-4-(1,1-dimethylheptyl)phenyl]-trans-4-(3-hydroxypropyl)cyclohexanol, reference compound]					Emax [1]: 84.7%
CCCCCn1cc(-c2cn(C34CC5CC(CC(C5)C3)C4)nn2)c(=O)c2cc(-c3ccc(OC(C)C)cc3)ccc21 [Compound 5, 1-(Adamantan-1-yl)-4-[6-(4-(2-propyloxy)phenyl]-1,4-dihydro-4-oxo-1-pentylquinolin-3-yl]-1H-1,2,3-triazole]	> 6				Ki [2]: > 10000 nM; Ki [3]: 1680 ± 24.5 nM; chromatographic logP [4]: 7.78
CCCCCn1cc(-c2nc(C34CC5CC(CC(C5)C3)C4)no2)c(=O)c2cc(-c3ccc(OC(C)C)cc3)ccc21 [Compound 7, 3-(Adamantan-1-yl)-5-[6-(4-(2-propyloxy)phenyl]-1,4-dihydro-4-oxo-1-pentylquinolin-3-yl]-1,2,4-oxadiadole]		> 10000	> 10000	7.71	Displacement of marker ligand from OT column (CB2 receptor): very little displacement
CCCCCn1cc(-c2cn(C34CC5CC(CC(C5)C3)C4)nn2)c(=O)c2cc(Br)ccc21 [Compound 8, 1-(Adamantan-1-yl)-4-(6-bromo-1,4-dihydro-4-oxo-1-pentylquinolin-3-yl)-1H-1,2,3-triazole]					Ki [2]: > 10000 nM; Ki [3]: 32.2 ± 1.2 nM; chromatographic logP [4]: 5.83
CCCCCn1cc(-c2nnc(C34CC5CC(CC(C5)C3)C4)o2)c(=O)c2cc(Br)ccc21 [Compound 9, 2-(Adamantan-1-yl)-5-(6-bromo-1,4-dihydro-4-oxo-1-pentylquinolin-3-yl)-1,3,4-oxadiadole]	> 40	> 10000	250 ± 8.6	5.15	
CCCCCn1cc(-c2nc(C34CC5CC(CC(C5)C3)C4)no2)c(=O)c2cc(Br)ccc21 [Compound 10, 3-(Adamantan-1-yl)-5-(6-bromo-1,4-dihydro-4-oxo-1-pentylquinolin-3-yl)-1,2,4-oxadiadole]	76	208 ± 5.5	2.7 ± 0.8	5.77	
CCCCCn1cc(-c2cn(C34CC5CC(CC(C5)C3)C4)nn2)c(=O)c2cc(-c3ccco3)ccc21 [Compound 11, 1-(Adamantan-1-yl)-4-[6-(furan-2-yl)-1,4-dihydro-4-oxo-1-pentylquinolin-3-yl]-1H-1,2,3-triazole]					Ki [2]: > 10000 nM; chromatographic logP [4]: 5.18; Emax [1]: -52%; Functional effect on [35S]GTPγS binding [1]: inverse agonist effects; Effect on 2nd phase of formalin-induced nocifensive behaviour [5]: significant reduction; Effect of AM630 pre-treatment on the antinociceptive effect of the compound [5]: completely abolished; Vmax (formation rate) (human liver microsomes; 0.5 mg microsomal protein, 60 min incubation): 0.16±0.01 nmol x min^−1 × mg^1 protein; CYP isoforms involved in metabolism (inhibition study) (human liver microsomes; human liver microsomes): CYP3A4 is the major isoform involved, while CYP1A and CYP2A are only partially implicated; Metabolite identified (human liver microsomes; human liver microsomes, HPLC-MS): side chain hydroxylated derivative 32 as its only metabolite
CCCCCn1cc(-c2nnc(C34CC5CC(CC(C5)C3)C4)o2)c(=O)c2cc(-c3ccco3)ccc21 [Compound 12, 2-(Adamantan-1-yl)-5-[6-(furan-2-yl)-1,4-dihydro-4-oxo-1-pentylquinolin-3-yl]-1H-1,3,4-oxadiadole]	> 1543	> 10000	6.5 ± 2.2	5.26	Solubility (Kinetic solubility): 128 µg/mL (≈ 265 µM); EC50 ([1]; [35S]GTPγS binding, 95% confidence limits in brackets): 57.6 nM; Functional effect on [35S]GTPγS binding [1]: inverse agonist effects; Emax ([1]; percentage change in [35S]GTPγS binding, 95% confidence limits in brackets): −46.6% (−52.5 and −40.6%); Effect on 2nd phase of formalin-induced nocifensive behaviour [5]: significant reduction; Effect of AM630 pre-treatment on the antinociceptive effect of the compound [5]: did not induce any change
CCCCCn1cc(-c2nc(C34CC5CC(CC(C5)C3)C4)no2)c(=O)c2cc(-c3ccco3)ccc21 [Compound 13, 3-(Adamantan-1-yl)-5-[6-(furan-2-yl)-1,4-dihydro-4-oxo-1-pentylquinolin-3-yl]-1H-1,2,4-oxadiadole]	82	33 ± 0.6	0.4 ± 0.1	6.38	Solubility (Kinetic solubility): 7 µg/mL (≈ 14.5 µM)
CCCCCn1c(=O)c(-c2cn(C34CC5CC(CC(C5)C3)C4)nn2)cc2ccccc21 [Compound 15, 1-(Adamantan-1-yl)-4-(1-pentylquinolin-2(1H)-one)-1H-1,2,3-triazole]	29	321.9 ± 2.1	11.1 ± 3.6		
CCCCCOc1nc2ccccc2cc1-c1cn(C23CC4CC(CC(C4)C2)C3)nn1 [Compound 16, 1-(Adamantan-1-yl)-4-[2-(pentyloxy)quinoline]-1H-1,2,3-triazole]	271		12.6 ± 4.3		Ki ([2]; read-out: CB1 Ki): 3415 ± 9.8 nM
O=c1c(-c2cn(C34CC5CC(CC(C5)C3)C4)nn2)c[nH]c2ccc(-c3ccco3)cc12 [Compound 29, 3-(1-Adamantyl-1H-1,2,3-triazol-4-yl)-6-(furan-2-yl)quinolin-4(1H)-one]		> 10000	> 10000		CB1 Ki [2, 8]: no affinity; CB2 Ki [3, 8]: no affinity
CC(O)CCCn1cc(-c2cn(C34CC5CC(CC(C5)C3)C4)nn2)c(=O)c2cc(-c3ccco3)ccc21 (stereo not shown) [Compound 32, 3-(1-Adamantyl-1H-1,2,3-triazol-4-yl)-6-(furan-2-yl)-1-(4-hydroxypentyl)quinolin-4(1H)-one]	> 52	> 10000	190 ± 10		Loss of potency versus parent compound 11 ([3]; racemic form): 150 fold
